STAT1 inh: inhibitors of IFN-gamma induced STAT1 signaling; NIH 3T3 STAT1-luciferase reporter, luminescence; inhibition, % at 5.5 µM; 200,000 compounds, 0.35% hits;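 active means inhibition above a set limit, the mean inhibition across all tested compounds plus 3 SD, cut at about 34% in these data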;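 further: 0% = IFN-gamma with DMSO and 100% = IFN-gamma with 300 µM nifuroxazide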
STAT3 inh: inhibitors of IL-6 induced STAT3 signaling | U3A cells, IL-6 STAT3-luciferase reporter, luminescence; host cell line lacks STAT1 | inhibition, % at 5.5 µM | 190,000 compounds, 0.89% hits | AID 862;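 active means inhibition above the mean inhibition across all screened compounds plus 3 SD, cut at about 44% in these data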;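 further: 0% = DMSO only wells and 100% = 100 µM nifuroxazide control wells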
APP 5'UTR act: activates APP 5'UTR luciferase reporter; SH-SY5Y APP 5'UTR luciferase reporter, luminescence; zero percent = DMSO vehicle wells; activation, % at 2 µM; 190,000 compounds, 1% hits; AID 1276;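 active means activation above a set limit, based on mean plus 3 SD of controls, cut at about 140% in these data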
STAT1 activator: activators of IFN-gamma induced STAT1 signaling. 200,000 compounds, 2.6% hits. activation (% of control), % at 5.5 µM. AID 932. NIH 3T3 STAT1-luciferase reporter, luminescence; 100% = IFN-gamma alone, no compound;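 active means activation above the screen-wide mean activation plus 3 SD, cut at about 130% in these data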;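 further: raw ratio to IFN-gamma control signal so 100% means no change and 0% no light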
STAT3 act: STAT3 signaling activation. U3A cells, IL-6 STAT3-luciferase reporter, luminescence; 100% = signal with IL-6 EC80 alone. activation (% of control), % at 5.6 µM. 190,000 compounds, 0.91% hits;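 active means activation above the screen-wide mean of compound activation plus 3 SD, cut at about 130% in these data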;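 further: 0% = background luminescence of wells with medium and substrate only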
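Material: human U3A cells carrying STAT3-luciferase construct. Measured by: reporter luminescence signal. Timing: compound 1 h, then IL-6 6 h at 37 °C.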
NF-kB neuron act: raises NF-kB expression in human neuronal cells; NF-kB reporter expression; stronger effect = higher value; fold change at 12.5 µM; 190,000 compounds, 1.6% hits; AID 1239; in the data active means fold change above about 3.3
Starred values were filed as active, the others as inactive; . = no result given. Shown are actives, neighbours in structure and some others; about 5.1% of the full set was active somewhere.

SMILES	STAT1 inh	STAT3 inh	APP 5'UTR act	STAT1 activator	STAT3 act	NF-kB neuron act
N#Cc1cccc(N=c2ssnc2Cl)c1	2.4	1.7	-11.4	97.3	100.4	1.24
Cc1cccc(OCCn2c(=O)sc3ccccc32)c1	-38.3	2.2	86.5	135.6*	99.8	3.05
Cc1ccc(C)c(C(=O)CSc2nnnn2C(C)C)c1	-9.7	15.8	-13.8	108.8	89.8	1.69
Cc1cc(C)nc(Nc2n[nH]c(-c3cccc4ccccc34)n2)n1	3.4	12.8	-6.1	97.0	92.5	0.96
Cc1ccc(S(=O)(=O)CC(O)COc2ccc(F)cc2Cl)c(C)c1 (centres undefined)	5.9	0.6	-6.2	92.7	105.2	0.9
CCCCOCCCNS(=O)(=O)c1ccccc1	-7.4	-2.8	-4.3	106.7	106.3	1.25
O=C1NC(c2ccccn2)Nc2sc3c(c21)CCC3 (centres undefined)	-19.0	5.7	37.1	117.4	96.7	5.04*
CCOC(=O)C1=C(C)NC(C)=C(C(=O)OCC)C1c1ccc(O)cc1	10.6	3.9	6.1	90.3	100.4	1.46
CC1=CCC[C@@H]2[C@@](C)(CC/C(C)=C/C(=O)O)[C@H](C)CC[C@@]12C	2.1	-5.1	-4.7	98.1	101.8	1.15
COCCn1c(C)cc(C(=O)COC(=O)c2ccccc2Br)c1C	85.9*	84.9*	29.9	21.3	27.4	0.38
COc1ccc(N=c2scc(-c3ccc(S(=O)(=O)N4CCOCC4)cc3)n2CCCO)cc1	24.8	43.6*	10.8	76.0	67.6	0.72
CSCCC(NC(=O)OC(C)(C)C)C(=O)Oc1ccc2c(=O)c(-c3ccc4c(c3)OCCO4)coc2c1 (centres undefined)	-32.3	22.8	172.6*	129.1*	89.8	3.18
Nc1nnc(SCC(=O)c2cccc([N+](=O)[O-])c2)s1	5.2	-3.4	10.6	94.1	105.8	1.29
CCOC(=O)c1sc(NC(=O)c2cccs2)cc1C	-41.5	41.7	168.1*	137.8*	69.6	4.05*
O=C(CCCC(=O)OCC(=O)c1cccs1)Nc1ccc(F)cc1	-0.9	-0.7	7.2	101.4	102.6	1.01
CC(C)(C)c1ccc(C(=O)C2CCCN(C(=O)C3CCOCC3)C2)cc1 (centres undefined)	-1.4	-2.2	15.9	100.2	104.8	0.91
NS(=O)(=O)c1cc(C(=O)OCC(=O)c2ccc3c(c2)OCCO3)ccc1Cl	-23.0	10.3	18.1	119.9	96.9	9.84*
COC(=O)C1=C(CN2CCCc3ccccc32)NC(=O)NC1c1ccc(F)cc1 (centres undefined)	59.5*	90.9*	-19.9	43.7	26.4	0.5
O=C(NCCc1ccccc1)Nc1ccc2c(c1)OCO2	-47.7	-9.6	115.1	139.7*	112.1	4.32*
COc1ccc(N2C(=O)C3CC(C)=C(C)CC3C2=O)c(OC)c1 (centres undefined)	-16.1	-6.9	2.6	114.8	104.3	1.15
Clc1ccc(Nc2nc3cccnc3s2)cc1	-54.9	1.3	152.0*	148.2*	102.1	2.82
C(=C\c1nc(-c2ccncc2)no1)/c1ccccc1	-53.9	12.7	115.8	150.0*	94.0	.
CNc1ccccc1C(=O)OCC(=O)c1ccccc1	-26.6	-1.3	-4.0	124.2	98.7	1.37
CC(C)Oc1ccccc1C1CC(=O)Nc2cc3c(cc21)OCO3 (centres undefined)	10.1	6.5	-91.9	90.8	97.9	1.98
O=C1/C(=C\c2ccco2)CCC/C1=C\c1ccco1	-25.5	-7.4	101.0	122.7	104.2	5.87*
CC1CCCCN1S(=O)(=O)c1ccc(C(=O)Nc2sccc2C(N)=O)cc1 (centres undefined)	-31.5	-12.7	77.7	128.6*	118.4	1.27
O=C(Nc1nccs1)c1ccc2c(=O)n3c(nc2c1)CCCCC3	-35.2	-8.4	66.4	132.0*	106.7	1.21
CN1CCN(C(=O)c2ccc3c(=O)n4c(nc3c2)CCCCC4)CC1	-4.2	-4.4	-5.9	103.8	106.4	1.1
CCOC(=O)c1c(C)[nH]c(C(=O)Nc2ccc(C)c(Cl)c2)c1C	-27.2	-4.0	162.6*	128.3	101.2	3.82*
c1csc(-c2cn3ccc4ccccc4c3n2)c1	-49.3	-80.7	106.5	143.7*	171.2*	4.68*

High-throughput results: PubChem BioAssay, several laboratories
